Test results published in ChEMBL document CHEMBL3085645, “Design, synthesis and biological evaluation of phosphorodiamidate prodrugs of antiviral and anticancer nucleosides” (Eur J Med Chem, 2013).

How the values were obtained:
[1] = Chemical stability in d6 acetone/trizma buffer at 4.8 mg in absence of carboxypeptidase Y; type: physicochemical
Summary of the method: (§1)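 Prodrug kept in d6-acetone plus Trizma buffer (pH 7.6) without carboxypeptidase Y; integrity followed by 31P NMR.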

[2] = Chemical stability in d6 acetone/trizma buffer at 5 mg in absence of carboxypeptidase Y; type: physicochemical; summary of the method: as §1
[3] = Prodrug conversion assessed as carboxypeptidase Y (unknown origin)-mediated (8S)-1-(2-amino-6-oxo-1,6-dihydro-9H-purin-9-yl)-8-methyl-6-oxido-2,5-dioxa-7-aza-6-phosphanonan-9-oate 6-oxide formation at 5 mg measured after 7.5 hrs by 31P-NMR analysis; type: ADME; settings: human
Summary of the method: (§2)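 Prodrug incubated with carboxypeptidase Y in d6-acetone/Trizma buffer (pH 7.6); conversion followed over time by 31P NMR.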

[4] = Prodrug conversion assessed as carboxypeptidase Y (unknown origin)-mediated metabolite formation lacking one ester moiety at 5 mg measured every 5 mins for 24 hrs by 31P-NMR analysis; type: ADME; settings: human; summary of the method: as §2
[5] = Cytotoxicity against HEL cells; type: cell-based; settings: human
Felid alphaherpesvirus 1 = assay: Antiviral activity against Feline herpesvirus infected in cat CRFK cells assessed as inhibition of virus-induced cytopathicity; type: functional, organism-based; settings: Felid alphaherpesvirus 1, CRFK
Human alphaherpesvirus 1 [6] = assay: Antiviral activity against acyclovir-resistant thymidine kinase-deficient Herpes simplex virus 1 KOS infected in HEL cells assessed as inhibition of virus-induced cytopathicity; type: functional, organism-based; settings: Human alphaherpesvirus 1, KOS
Human alphaherpesvirus 2 = assay: Antiviral activity against Herpes simplex virus 2 G infected in HEL cells assessed as inhibition of virus-induced cytopathicity; type: functional, organism-based; settings: Human alphaherpesvirus 2, strain G
Human alphaherpesvirus 1 [7] = assay: Antiviral activity against Herpes simplex virus 1 KOS infected in HEL cells assessed as inhibition of virus-induced cytopathicity; type: functional, organism-based; settings: Human alphaherpesvirus 1, KOS
Hepatitis C virus = assay: Antiviral activity against Hepatitis C virus genotype 1b infected in human HuH7 cells assessed as inhibition of viral replication; type: functional, organism-based, Hepacivirus hominis; settings: Huh-7, read-out: EC50
MT4 = assay: Cytotoxicity against human MT4 cells assessed as cell viability by propidium iodide staining-based cell counting analysis
Summary of the method: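 MT-4 cultures, untreated or treated, were counted on an automated cell counter. Total and dead cells were enumerated by propidium iodide-based assay.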

[8] = tested on: Human immunodeficiency virus 1; assay: Antiviral activity against HIV1 infected in human MT4 cells assessed as p24 production after 3 days; settings: Human immunodeficiency virus 1, MT4, 72 h
[9] = Prodrug conversion assessed as carboxypeptidase Y (unknown origin)-mediated (S)-2-((((2R,3S,4R,5R)-5-(5-amino-4-carbamoyl-1H-imidazol-1-yl)-3,4-dihydroxytetrahydrofuran-2-yl)methoxy)oxidophosphorylamino)propanoate formation at 4.8 mg measured after 24 hrs by 31P-NMR analysis; type: ADME; settings: human; summary of the method: as §2
HeLa [10] = assay: Cytostatic activity against thymidine kinase-deficient human HeLa cells assessed as growth inhibition after 3 days by particle counting analysis; type: functional, cell-based; settings: 72 h
Summary of the method: (§3)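 Tumor cells seeded and exposed to a range of compound concentrations. Cell number counted with a particle counter after 2 days (L1210, L1210/TK) or 3 days (CEM, CEM/TK, HeLa, HeLa TK, Caco-2, Colo-320).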

HeLa [11] = assay: Cytostatic activity against human HeLa cells assessed as growth inhibition after 3 days by particle counting analysis; type: functional, cell-based; settings: 72 h; summary of the method: as §3
CCRF-CEM = assay: Cytostatic activity against human CEM cells assessed as growth inhibition after 3 days by particle counting analysis; type: functional, cell-based; settings: 72 h; summary of the method: as §3
L1210 = assay: Cytostatic activity against mouse L1210 cells assessed as growth inhibition after 2 days by particle counting analysis; type: functional, cell-based; settings: L1210, 48 h; summary of the method: as §3

SMILES | Stability [1] | Stability [2] | Drug metabolism [3] | Drug metabolism [4] | MCC [5] [µM] | EC50 (Felid alphaherpesvirus 1) [µM] | EC50 (Human alphaherpesvirus 1 [6]) [µM] | EC50 (Human alphaherpesvirus 2) [µM] | EC50 (Human alphaherpesvirus 1 [7]) [µM] | EC50 (Hepatitis C virus) [µM] | CC50 (MT4) [µM] | EC50 [8] [µM] | Drug metabolism [9] | IC50 (HeLa [10]) [µM] | IC50 (HeLa [11]) [µM] | IC50 (CCRF-CEM) [µM] | IC50 (L1210) [µM]
C[C@H](NP(=O)(N[C@@H](C)C(=O)OCc1ccccc1)OCCOCn1cnc2c(=O)[nH]c(N)nc21)C(=O)OCc1ccccc1 | Stable | Stable | Active | Active | > 100 | > 100 | 25 | 16 | 18 | > 100 | 34.9 | 2.01 |  |  |  |  | 
C[C@H](NP(=O)(N[C@@H](C)C(=O)OCC(C)(C)C)OC[C@H]1O[C@@H](n2cnc(C(N)=O)c2N)[C@H](O)[C@@H]1O)C(=O)OCC(C)(C)C |  |  |  |  | > 100 | > 100 | > 100 | > 100 | > 100 |  |  |  | Not Active | > 250 | > 250 | > 250 | > 250
C[C@H](NP(=O)(N[C@@H](C)C(=O)OCC(C)(C)C)OCCOCn1cnc2c(=O)[nH]c(N)nc21)C(=O)OCC(C)(C)C |  |  |  |  | > 100 | > 100 | 20 | 40 | 33 | > 100 | 82.8 | 4.07 |  |  |  |  | 
